Test results published in ChEMBL document CHEMBL3616427, “Design, synthesis, and biological evaluation of amide imidazole derivatives as novel metabolic enzyme CYP26A1 inhibitors” (Bioorg Med Chem, 2015).
pIC50: −log10 of the molar value.

Assays:
Cytochrome P450 26A1 [1] = target: T1, Cytochrome P450 26A1 (Homo sapiens, UniProt O43174); test: Inhibition of CYP26A1 (unknown origin)
T1 sequence (O43174 whole entry): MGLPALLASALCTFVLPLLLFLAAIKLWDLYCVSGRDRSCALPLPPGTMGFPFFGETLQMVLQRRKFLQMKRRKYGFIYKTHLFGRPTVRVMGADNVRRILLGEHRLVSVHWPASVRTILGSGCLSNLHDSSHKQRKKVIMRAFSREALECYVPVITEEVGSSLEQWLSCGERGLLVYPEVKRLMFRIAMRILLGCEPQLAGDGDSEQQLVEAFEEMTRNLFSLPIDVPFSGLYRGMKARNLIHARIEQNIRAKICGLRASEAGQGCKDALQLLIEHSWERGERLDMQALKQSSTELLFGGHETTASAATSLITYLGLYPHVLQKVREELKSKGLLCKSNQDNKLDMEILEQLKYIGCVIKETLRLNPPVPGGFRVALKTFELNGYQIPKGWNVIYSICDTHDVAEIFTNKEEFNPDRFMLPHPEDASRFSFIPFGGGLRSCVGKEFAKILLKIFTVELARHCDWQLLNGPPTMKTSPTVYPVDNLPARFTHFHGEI

Cytochrome P450 26A1 [2] = target: T1, Cytochrome P450 26A1; test: Inhibition of CYP26A1 in ATRA-induced human HL60 cell microsomes incubated for 30 mins in dark condition with NADPH and ATRA by HPLC method; format: cell-based, HL-60
HL-60 [3] = test: Growth inhibition of human HL60 cells at 10 uM incubated for 48 hrs by MTT assay; format: functional; settings: HL-60, 48 h, read-out: GI
In short: (§1)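 HL-60 cells plated at 1–104 cells/well (so in the source) and held 24 h at 37 °C, then exposed 48 h to inhibitor at 10 µM and/or ATRA at 0.1 µM. MTT (2 mg/mL) was added for 4 h at 37 °C, the supernatant was discarded, formazan was dissolved in DMSO and absorbance read at 570 nm. Percent growth inhibition reported.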

HL-60 [4] = test: Growth inhibition of human HL60 cells at 10 uM incubated for 48 hrs in presence of 0.1 uM ATRA by MTT assay; format: functional; in short: as §1
HL-60 [5] = test: Induction of cell differentiation in human HL60 cells at 10 uM incubated for 72 hrs by NBT dye based assay; format: functional
HL-60 [6] = test: Induction of cell differentiation in human HL60 cells at 10 uM incubated for 72 hrs in presence of 0.1 uM ATRA by NBT dye based assay; format: functional
Cytochrome P450 3A4 = Cytochrome P450 3A4 (Homo sapiens, UniProt P08684); test: Inhibition of CYP3A4 (unknown origin) incubated for 45 mins using NADPH by fluorescence assay; format: ADME
Chain of Cytochrome P450 3A4 (P08684 whole entry): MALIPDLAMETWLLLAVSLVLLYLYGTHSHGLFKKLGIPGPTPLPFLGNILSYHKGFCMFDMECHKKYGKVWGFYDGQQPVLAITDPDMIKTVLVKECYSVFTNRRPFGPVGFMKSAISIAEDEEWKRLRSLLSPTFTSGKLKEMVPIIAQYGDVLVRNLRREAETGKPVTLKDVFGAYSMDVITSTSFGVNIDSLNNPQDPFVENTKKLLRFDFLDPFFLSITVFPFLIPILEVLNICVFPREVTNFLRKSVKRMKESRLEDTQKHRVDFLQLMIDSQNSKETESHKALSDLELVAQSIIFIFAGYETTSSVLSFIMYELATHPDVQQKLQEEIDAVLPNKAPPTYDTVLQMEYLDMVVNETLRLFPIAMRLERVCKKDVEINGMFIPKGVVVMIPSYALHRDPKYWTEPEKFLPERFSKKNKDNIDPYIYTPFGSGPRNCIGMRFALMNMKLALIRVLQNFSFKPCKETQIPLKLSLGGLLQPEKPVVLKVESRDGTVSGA

Cytochrome P450 2D6 = Cytochrome P450 2D6 (Homo sapiens, UniProt P10635); test: Inhibition of CYP2D6 (unknown origin) incubated for 45 mins using NADPH and ATRA by HPLC assay; format: ADME
Chain of Cytochrome P450 2D6 (P10635 whole entry): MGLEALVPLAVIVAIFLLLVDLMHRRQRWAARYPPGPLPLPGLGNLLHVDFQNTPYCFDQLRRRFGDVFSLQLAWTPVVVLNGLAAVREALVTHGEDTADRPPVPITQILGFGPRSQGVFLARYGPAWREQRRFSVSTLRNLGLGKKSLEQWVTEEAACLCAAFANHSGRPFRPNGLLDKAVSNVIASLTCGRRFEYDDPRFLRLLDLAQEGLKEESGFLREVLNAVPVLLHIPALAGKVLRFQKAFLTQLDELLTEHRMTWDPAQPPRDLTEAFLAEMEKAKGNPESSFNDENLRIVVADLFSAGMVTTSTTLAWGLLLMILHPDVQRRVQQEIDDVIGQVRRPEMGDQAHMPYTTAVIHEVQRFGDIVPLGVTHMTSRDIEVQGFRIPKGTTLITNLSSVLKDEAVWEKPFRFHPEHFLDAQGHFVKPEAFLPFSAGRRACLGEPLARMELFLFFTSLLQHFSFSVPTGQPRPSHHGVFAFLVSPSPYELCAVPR

Cytochrome P450 26A1 [7] = target: T1, Cytochrome P450 26A1; test: Inhibition of CYP26A1-mediated ATRA metabolism in human HL60 cells assessed as ATRA level at 5 uM incubated for 24 hrs by HPLC method (reference value: 7.19 uM); format: cell-based; settings: hl-60, 24 h
Cytochrome P450 26A1 [8] = target: T1, Cytochrome P450 26A1; test: Inhibition of CYP26A1-mediated ATRA metabolism in human HL60 cells assessed as ATRA level at 5 uM incubated for 48 hrs by HPLC method (reference value: 4.95 uM); format: cell-based; settings: hl-60, 48 h
Cytochrome P450 26A1 [9] = target: T1, Cytochrome P450 26A1; test: Inhibition of CYP26A1-mediated ATRA metabolism in human HL60 cells assessed as ATRA level at 5 uM incubated for 72 hrs by HPLC method (reference value: 3.6 uM); format: cell-based; settings: hl-60, 72 h
Cytochrome P450 26A1 [10] = target: T1, Cytochrome P450 26A1; test: Inhibition of CYP26A1-mediated ATRA metabolism in human HL60 cells assessed as ATRA level at 5 uM incubated for 96 hrs by HPLC method (reference value: 1.21 uM); format: cell-based; settings: hl-60, 96 h
[11] = Selectivity index, ratio of IC50 for CYP3A4 (unknown origin) to IC50 for CYP26A1 in ATRA-induced human HL60 cell microsomes; design: species or system HL-60
[12] = Selectivity index, ratio of IC50 for CYP2D6 (unknown origin) to IC50 for CYP26A1 in ATRA-induced human HL60 cell microsomes; design: species or system HL-60
HL-60 [13] = test: Growth inhibition of human HL60 cells at 0.1 uM incubated for 48 hrs by MTT assay; format: functional; settings: HL-60, 48 h, read-out: GI; in short: as §1
HL-60 [14] = test: Induction of cell differentiation in human HL60 cells at 0.1 uM incubated for 72 hrs by NBT dye based assay; format: functional

SMILES	pIC50 (Cytochrome P450 26A1 [2])	inhibition of growth at 10 µM (HL-60 [3]) [%]	growth inhibition (GI) (HL-60 [4]) [%]	Activity (HL-60 [5]) [%]	Activity (HL-60 [6]) [%]	other results
CCC(CC)[C@H](c1ccc(Nc2nc3ccccc3s2)cc1)n1cncn1	–	–	–	–	–	pIC50 (Cytochrome P450 26A1 [1]): 8.40
COC(=O)C(Cn1ccnc1)NC(=O)c1ccc(-c2ccccc2)cc1 (stereo not drawn)	6.43	9.64	51.38	0	47.69	–
CCOC(=O)C(Cn1ccnc1)NC(=O)c1ccc(-c2ccccc2)cc1 (stereo not drawn)	6.19	7.61	48.19	0	45.64	–
CCCOC(=O)C(Cn1ccnc1)NC(=O)c1ccc(-c2ccccc2)cc1 (stereo not drawn)	6.10	5.04	42.92	0	44.78	–
CC(C)OC(=O)C(Cn1ccnc1)NC(=O)c1ccc(-c2ccccc2)cc1 (stereo not drawn)	6.27	6.58	54.58	0	53.91	–
CC(C)COC(=O)C(Cn1ccnc1)NC(=O)c1ccc(-c2ccccc2)cc1 (stereo not drawn)	6.01	8.99	46.55	0	39.87	–
COC(=O)C(Cn1ccnc1)NC(=O)c1c(C)nn(-c2ccccc2)c1Cl (stereo not drawn)	6.66	10.9	55.36	0	50.51	pIC50 (Cytochrome P450 3A4): 5.93; pIC50 (Cytochrome P450 2D6): 5.25; Activity (Cytochrome P450 26A1 [7]): 9.3 µM; Activity (Cytochrome P450 26A1 [8]): 7.45 µM; Activity (Cytochrome P450 26A1 [9]): 5.67 µM; Activity (Cytochrome P450 26A1 [10]): 3.51 µM
CCOC(=O)C(Cn1ccnc1)NC(=O)c1c(C)nn(-c2ccccc2)c1Cl (stereo not drawn)	6.22	7.25	52.17	0	46.44	–
CCCOC(=O)C(Cn1ccnc1)NC(=O)c1c(C)nn(-c2ccccc2)c1Cl (stereo not drawn)	6.21	6.59	45.58	0	43.83	–
Cc1nn(-c2ccccc2)c(Cl)c1C(=O)NC(Cn1ccnc1)C(=O)OC(C)C (stereo not drawn)	6.34	4.98	44.79	0	51.85	pIC50 (Cytochrome P450 3A4): 5.31; pIC50 (Cytochrome P450 2D6): 5.02; Ratio IC50 [11]: 11; Ratio IC50 [12]: 21; Activity (Cytochrome P450 26A1 [7]): 9.22 µM; Activity (Cytochrome P450 26A1 [8]): 7.87 µM; Activity (Cytochrome P450 26A1 [9]): 6.06 µM; Activity (Cytochrome P450 26A1 [10]): 4.41 µM
Cc1nn(-c2ccccc2)c(Cl)c1C(=O)NC(Cn1ccnc1)C(=O)OCC(C)C (stereo not drawn)	5.99	8.24	43.54	0	40.79	–
COC(=O)C(Cn1ccnc1)NC(=O)c1nc2ccccc2s1 (stereo not drawn)	6.39	8.64	50.36	0	49.11	–
CCOC(=O)C(Cn1ccnc1)NC(=O)c1nc2ccccc2s1 (stereo not drawn)	6.13	6.66	45.4	0	48.31	–
CCCOC(=O)C(Cn1ccnc1)NC(=O)c1nc2ccccc2s1 (stereo not drawn)	6.08	7.64	47.83	0	42.62	–
CC(C)OC(=O)C(Cn1ccnc1)NC(=O)c1nc2ccccc2s1 (stereo not drawn)	6.20	5.04	46.36	0	50.85	–
CC(C)COC(=O)C(Cn1ccnc1)NC(=O)c1nc2ccccc2s1 (stereo not drawn)	5.95	9.49	43.33	0	38.62	–
CC(C(c1ccc(Nc2nc3ccccc3s2)cc1)n1cncn1)N(C)C (stereo not drawn)	–	–	–	–	–	pIC50 (Cytochrome P450 26A1 [1]): 8.00
Clc1cccc(C(c2ccc3[nH]cnc3c2)n2ccnc2)c1 (stereo not drawn) [LIAROZOLE]	–	16.4	48.37	0	45.55	pIC50 (Cytochrome P450 2D6): 5.32
CC1=C(/C=C/C(C)=C/C=C/C(C)=C/C(=O)O)C(C)(C)CCC1 [TRETINOIN]	–	–	–	–	–	inhibition of growth at 0.1 µM (HL-60 [13]): 21.8%; Activity (HL-60 [14]): 28.04%
